# Results: PubChem BioAssay
# The source made the active and inactive calls.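 How the source made its calls, unless noted: active means visually confirmed hit in the image check and inhibition above 20%; inconclusive means visually confirmed hit but inhibition not above 20%; inactive means no visual hit in the image check.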
# Tests used:
# [1] = inhibitors of TNFa-induced NFkB p65 translocation, primary screen, imaging, HUVEC, MLSMR starter and 10KST1 sets (AID 438;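 active means inhibition above 20% together with a positive visual image hit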;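 further: compound added about 3h40 before a 20 min TNFalpha stimulation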;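 on inhibition: signal is the nuclear over cytoplasmic p65 intensity ratio per well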); settings: HUVEC TNFa-induced p65 nuclear translocation; cell count: measured here: nuclei count (cytotoxicity indicator), at 2.08 µM; inhibition: at 2 µM, stronger effect = higher value, 0% TNFa-plus-vehicle, 100% no-TNFa wells
# [2] = inhibitors of mutant huntingtin aggregation, primary screen, imaging, exon1htt(103Q)mCFP cells, high-content imaging (AID 483;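 active means visual image review flags a hit and inhibition of aggregation exceeds 20%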;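 further: compound exposure lasted 3 days before fixation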;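 on nuclei count: percent of the per-plate median nuclei count of sample wells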); settings: exon1htt(103Q)mCFP cell line, aggregate imaging, at 2 µM; inhibition of aggregation: stronger effect = higher value; nuclei count: measured here: cell count, toxicity
# [3] = inhibitors of E-selectin induction by TNFa, primary screen, imaging, HUVEC, immunofluorescence, MLSMR starter and 10KST1 sets (AID 487); settings: HUVEC TNFalpha-induced E-selectin immunofluorescence imaging, at 2 µM; inhibition: stronger effect = higher value; nuclei count: measured here: cell number, toxicity;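 on inhibition: signal is fraction of cell area covered by stained E-selectin grains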;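 on nuclei count: 100% = median nuclei count of all wells on the same plate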
# [4] = target: Voltage-gated potassium channel subunit beta-2 (Rattus norvegicus) (UniProt P62483); assay: KvBeta enzyme negative modulators, primary screen, biochemical, NADPH fluorescence (AID 622;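 active means fluorescence slope higher than the sample average by over 3 SD, cut at about -0.22 in these data, passing the limit was not always enough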;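 further: slope of raw intensity against log time taken from 70 to 1610 s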); settings: recombinant KvBeta, 4-cyanobenzaldehyde reduction, at 10 µM, stronger effect = higher value
# [5] = target: Voltage-gated potassium channel subunit beta-2 (Rattus norvegicus) (UniProt P62483); assay: KvBeta positive modulators, primary screen, biochemical, NADPH fluorescence (AID 623;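 active means NADPH fluorescence slope more negative than the mean of all samples by about 3 SD, 99.7% confidence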;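 further: fluorescence intensity change per second fitted from 20 to 320 s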); settings: Recombinant KvBeta, NADPH fluorescence decrease slope, 10 min; at 10 µM; stronger effect = lower value
# [6] = target: Muscarinic acetylcholine receptor M4 (Homo sapiens) (UniProt P08173); assay: compounds altering M4/GIRK thallium flux, either direction, primary screen, M4 allosteric agonist project, cell-based, HEK293 M4/GIRK, BTC-AM (AID 625;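 active means fluorescence slope after compound addition differing from the mean of all tested samples at 99.7% confidence, mostly higher but some lower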;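 further: thallium influx through GIRK channels coupled to M4 in HEK293 cells with BTC-AM dye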); settings: at 10 µM, actives lie on both sides
# In short: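 Material – HEK293 cells with M4 receptor and GIRK channels · Buffer or medium – pH 7.3 thallium assay buffer · Doses – one dose, 10 µM final · Timing – cells overnight at 37 °C, BTC-AM loading 1 h, reads 2 min total · Measured by – kinetic fluorescence with BTC-AM dye · Controls – carbachol and DMSO controls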
# [7] = inhibitors of Sendai virus-induced IRF3 signaling, primary screen, TLR/RLR signaling modifier project, cell-based, Sendai virus stimulus, luciferase, 10K MLSCN set (AID 602276;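 active means inhibition at or above 50% at 10 µM; inactive means inhibition below 50%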;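 further: firefly luciferase from ISG56 promoter only with Renilla not read in this screen; 0% = Sendai virus plus DMSO and 100% = medium plus DMSO without virus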); settings: HEK293 RL24 IRF3 luciferase reporter, at 10 µM, stronger effect = higher value
# [8] = inhibitors of poly I:C-induced TLR3 signaling, primary screen, cell-based, poly I:C stimulus, luciferase, 10K MLSCN set (AID 602277;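 active means inhibition of the reporter signal at or above 50%; inactive means inhibition below 50%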); settings: HEK293-TLR3 RL24 IRF3 luciferase reporter, at 10 µM, stronger effect = higher value
# Muscarinic acetylcholine receptor M4 (Homo sapiens), sequence (P08173 whole entry, looked up): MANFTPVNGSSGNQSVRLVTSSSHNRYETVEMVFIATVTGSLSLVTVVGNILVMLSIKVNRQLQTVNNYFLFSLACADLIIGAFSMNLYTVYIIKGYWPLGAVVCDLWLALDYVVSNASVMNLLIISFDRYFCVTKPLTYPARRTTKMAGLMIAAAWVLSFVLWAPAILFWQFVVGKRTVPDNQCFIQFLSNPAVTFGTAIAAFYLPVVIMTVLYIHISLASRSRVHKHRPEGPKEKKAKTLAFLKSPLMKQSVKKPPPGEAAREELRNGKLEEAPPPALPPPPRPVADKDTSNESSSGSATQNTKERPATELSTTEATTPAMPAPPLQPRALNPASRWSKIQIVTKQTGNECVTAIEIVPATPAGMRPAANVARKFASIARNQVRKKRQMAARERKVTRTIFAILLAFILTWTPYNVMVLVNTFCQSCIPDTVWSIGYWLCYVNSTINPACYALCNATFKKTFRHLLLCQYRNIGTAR
# Voltage-gated potassium channel subunit beta-2 (Rattus norvegicus), sequence (P62483 whole entry, looked up): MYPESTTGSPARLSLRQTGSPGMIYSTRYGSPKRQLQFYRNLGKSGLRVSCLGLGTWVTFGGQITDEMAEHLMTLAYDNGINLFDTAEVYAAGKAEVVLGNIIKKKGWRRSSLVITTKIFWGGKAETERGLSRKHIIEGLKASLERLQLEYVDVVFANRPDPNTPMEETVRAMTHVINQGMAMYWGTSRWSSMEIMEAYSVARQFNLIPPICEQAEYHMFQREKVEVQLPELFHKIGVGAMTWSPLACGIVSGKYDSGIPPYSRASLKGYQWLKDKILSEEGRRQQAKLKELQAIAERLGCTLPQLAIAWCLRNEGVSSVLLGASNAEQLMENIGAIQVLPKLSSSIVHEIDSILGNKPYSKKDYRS
Structure (SMILES),cell count [1],inhibition [1],inhibition of aggregation [2],nuclei count [2] [%],inhibition [3],nuclei count [3] [%],fluorescence slope [4],NADPH fluorescence slope [5],fluorescence slope [6],inhibition [7],inhibition [8]
CC(=O)c1c(C)[nH]c(C(=O)NCc2cccs2)c1C,471,2.9% (inactive),15.8% (inactive),116,-76.6% (inactive),95.6,-0.561 (inactive),-4.9e-05 (inactive),0.00619 (inactive),-3.69% (inactive),-17.2% (inactive)
O=C(COc1ccccc1Cl)OCC(=O)N1CCN(S(=O)(=O)c2ccccc2)CC1,270,2.6% (inactive),-0.5% (inactive),107,-107% (inactive),119,-0.438 (inactive),7.9e-05 (inactive),0.00565 (inactive),16.4% (inactive),21% (inactive)
COc1ccc(-c2noc(-c3cc(Cl)ccc3Cl)n2)cc1OC,686,-10.5% (inactive),-10.9% (inactive),104,14.6% (inactive),86.8,-0.526 (inactive),-2.2e-05 (inactive),0.00828 (inactive),0.153% (inactive),-15.5% (inactive)
Cc1nc2ccccc2c(=O)n1NC(=O)c1c(O)c2c(n(CC(C)C)c1=O)CCCC2,439,4% (inactive),9.9% (inactive),76.7,21.1% (inactive),101,-0.558 (inactive),-5e-05 (inactive),0.00523 (inactive),18.5% (inactive),13.4% (inactive)
CCNC(=O)COc1ccc(Br)cc1Cl,302,0% (inactive),-7.5% (inactive),93.8,0.5% (inactive),109,-0.547 (inactive),2.4e-05 (inactive),0.00609 (inactive),-12.6% (inactive),-57.4% (inactive)
Cc1ccccc1N(CC(=O)NCC1CCCO1)C(=O)C1(C)CC(=O)N=C2C=CC=CN21 (centres undefined),651,-9.4% (inactive),-3.5% (inactive),100,-111% (inactive),133,-0.492 (inactive),-9.2e-06 (inactive),0.00558 (inactive),3.63% (inactive),1.93% (inactive)
Cc1ccc(SCCNS(=O)(=O)c2ccc(F)cc2)cc1,348,4% (inactive),-4.1% (inactive),106,-53.9% (inactive),122,-0.55 (inactive),-3.1e-05 (inactive),0.0043 (inactive),8.34% (inactive),12.7% (inactive)
CCNc1nc(NC(C)C)nc(N(C#N)CCOc2ccc(Cl)cc2Cl)n1,603,-8.6% (inactive),20.7% (inactive),98.5,-123% (inactive),96.3,-0.446 (inactive),-3.7e-05 (inactive),0.00644 (inactive),15.5% (inactive),-2.09% (inactive)
CCc1cc2c(NCCC(=O)O)ncnc2s1,507,15.8% (inactive),4.4% (inactive),103,13.4% (inactive),110,-0.562 (inactive),1.3e-05 (inactive),0.00669 (inactive),12.3% (inactive),17.4% (inactive)
C=CCn1c(SCc2ccc3nonc3c2)nnc1-c1cccs1,644,-14% (inactive),3.4% (inactive),91.6,13.9% (inactive),92.9,-0.384 (inactive),4.9e-05 (inactive),0.00442 (inactive),15% (inactive),17.7% (inactive)
COC(=O)Cc1c(C)nc2nc(-c3ccccc3)[nH]n2c1=O,615,1.9% (inactive),18.9% (inactive),68,-15.7% (inactive),97.2,-0.474 (inactive),-9.1e-06 (inactive),0.00459 (inactive),0.882% (inactive),6.76% (inactive)
CCOc1ccc2nc(NC(=O)C(NS(=O)(=O)c3cccs3)C(C)C)sc2c1 (centres undefined),390,10% (inactive),6.2% (inactive),105,-146% (inactive),122,-0.423 (inactive),2.6e-05 (inactive),0.00543 (inactive),18.1% (inactive),20.4% (inactive)
CCOc1ccc(C2/C(=C(/O)c3ccccc3)C(=O)C(=O)N2CCCN(C)C)cc1OC (centres undefined),411,-1.1% (inactive),-13.7% (inactive),102,-29.6% (inactive),92.2,-0.446 (inactive),-4.1e-05 (inactive),0.00491 (inactive),19.2% (inactive),15.1% (inactive)
COC(=O)c1cccc(S(=O)(=O)N2CCN(c3nc4ccccc4s3)CC2)c1,299,-5% (inactive),6.2% (inactive),96.3,-24.1% (inactive),80.7,-0.539 (inactive),1.2e-05 (inactive),0.00622 (inactive),1.3% (inactive),8.61% (inactive)
Cc1ccc(-n2ncc3c(Nc4c(C)n(C)n(-c5ccccc5)c4=O)ncnc32)c(C)c1,443,9.3% (inactive),6.8% (inactive),96.6,-81.8% (inactive),120,-0.538 (inactive),-2.2e-05 (inactive),0.0045 (inactive),13.9% (inactive),12.5% (inactive)
CCOC(=O)CSc1nnc(CNC(=O)c2cccs2)n1-c1cc(OC)ccc1OC,521,-3.3% (inactive),-5.1% (inactive),103,-7.4% (inactive),95.1,-0.545 (inactive),-2.7e-05 (inactive),0.00509 (inactive),0.513% (inactive),17.5% (inactive)
CN1CCN(CC(=O)Nc2ccc(Cl)cc2Cl)CC1,445,-3.5% (inactive),0% (inactive),103,66.8% (inactive),78.8,-0.619 (inactive),7.6e-06 (inactive),0.00642 (inactive),11% (inactive),14.7% (inactive)
Nc1nnc(SCCOc2ccccc2)s1,417,-0.9% (inactive),2.2% (inactive),108,-70% (inactive),98.8,-0.535 (inactive),-1.2e-05 (inactive),0.00525 (inactive),-8.16% (inactive),-14% (inactive)
CN(C)c1nc(N)nc(CSc2nnnn2-c2cccc3ccccc23)n1,627,-10.4% (inactive),27.3% (inactive),71.9,-69.3% (inactive),103,-0.463 (inactive),-3.9e-05 (inactive),0.00537 (inactive),18.6% (inactive),14.8% (inactive)
CCCn1c(=N)n(CC(=O)c2cccs2)c2ccccc21,427,3.8% (inactive),-0.8% (inactive),87.6,-47% (inactive),114,-0.552 (inactive),-2.9e-05 (inactive),0.00423 (inactive),2.39% (inactive),3.66% (inactive)
Clc1ccc(Cc2nn3c(-c4ccncc4)nnc3s2)cc1,322,-5.1% (inactive),5.5% (inactive),83.3,-102% (inactive),110,-0.523 (inactive),-0.000147 (inactive),0.00382 (inactive),-1.37% (inactive),-9.67% (inactive)
CN(CC(=O)N1CCN(C2CCCCC2)CC1)S(=O)(=O)c1cccc2nsnc12,367,0.8% (inactive),-4.6% (inactive),102,36% (inactive),94.6,-0.379 (inactive),8e-05 (inactive),0.00544 (inactive),13% (inactive),28.3% (inactive)
O=C(Nc1cccc(F)c1)N1CC=C(n2c(=O)[nH]c3ccccc32)CC1,312,5.7% (inactive),4.5% (inactive),107,-37.9% (inactive),83.5,-0.453 (inactive),-0.000227 (inactive),0.00517 (inactive),15% (inactive),15.5% (inactive)
C=CCSc1nnc(-c2ccccc2NC(C)=O)c(=O)[nH]1,765,-33.6% (inactive),8% (inactive),102,-60.3% (inactive),107,-0.468 (inactive),-0.000277 (inactive),0.00542 (inactive),-0.29% (inactive),9.66% (inactive)
CCCc1cc(=O)n2[nH]cnc2n1,285,11.4% (inactive),-16% (inactive),80,-11.2% (inactive),101,-0.285 (inactive),-1.5e-05 (inactive),0.00663 (inactive),11% (inactive),19.9% (inactive)
Brc1ccc(-c2cn3cccnc3n2)cc1,514,3.4% (inactive),-8.8% (inactive),121,-4.5% (inactive),110,-0.138 (active),7.5e-06 (inactive),0.00424 (inactive),-47.6% (inactive),-89.9% (inactive)
CCNC(=O)CC1C(=O)N(c2ccc(F)cc2)C(=O)N1CCC(C)C (centres undefined),357,-10.8% (inactive),17.4% (inactive),92.3,-21.1% (inactive),106,-0.525 (inactive),-5.9e-06 (inactive),0.00457 (inactive),4.4% (inactive),15.9% (inactive)
CCCn1nnnc1SCC(=O)c1ccc2c(c1)OCCO2,571,2.6% (inactive),-22.6% (inactive),120,34% (inactive),101,-0.441 (inactive),0.000111 (inactive),0.00722 (inactive),-31.3% (inactive),-69.8% (inactive)
C=CCOc1cccc(C2/C(=C(\O)c3ccc(F)cc3)C(=O)C(=O)N2CCN(C)C)c1 (centres undefined),699,-12.1% (inactive),20.1% (inactive),82.8,33.3% (inactive),99.1,-0.493 (inactive),-0.000177 (inactive),0.00287 (inactive),8.26% (inactive),15.2% (inactive)
